For data set [1], the system named is Bacillus anthracis. As to the kind of experiment: (§1) Inhibition of Bacillus anthracis sortase A. Details: concentration or dose not given beside the values. As to conditions: concentration not given here.
Data set [2] deals with T1, Sortase A (Staphylococcus aureus) (UniProt Q9S446).
T1 sequence (whole entry): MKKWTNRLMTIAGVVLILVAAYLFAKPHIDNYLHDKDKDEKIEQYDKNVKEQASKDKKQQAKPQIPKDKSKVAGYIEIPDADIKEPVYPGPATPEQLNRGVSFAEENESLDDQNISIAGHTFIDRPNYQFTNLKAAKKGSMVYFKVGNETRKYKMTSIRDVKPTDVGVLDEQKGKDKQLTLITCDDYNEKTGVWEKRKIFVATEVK
In words: Inhibition of Staphylococcus aureus sortase A at 10 ng. An outline of the steps:
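Purified S. aureus SrtA (2 μM) preincubated with 10 ng compound in DMSO for 1 h at 25 °C. FRET substrate a-LPETG-d was then added to 2 μM in 5 mM CaCl2, 150 mM NaCl, 50 mM Tris-HCl pH 7.5, and incubated 24 h at 37 °C. Fluorescence read at ex 320/em 420 nm. Screened in duplicate; % inhibition = 100 − (well/plate positive-control mean ×100).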

In data set [3] the target is T2, Papain (Carica papaya) (UniProt P00784).
T2 sequence (whole entry): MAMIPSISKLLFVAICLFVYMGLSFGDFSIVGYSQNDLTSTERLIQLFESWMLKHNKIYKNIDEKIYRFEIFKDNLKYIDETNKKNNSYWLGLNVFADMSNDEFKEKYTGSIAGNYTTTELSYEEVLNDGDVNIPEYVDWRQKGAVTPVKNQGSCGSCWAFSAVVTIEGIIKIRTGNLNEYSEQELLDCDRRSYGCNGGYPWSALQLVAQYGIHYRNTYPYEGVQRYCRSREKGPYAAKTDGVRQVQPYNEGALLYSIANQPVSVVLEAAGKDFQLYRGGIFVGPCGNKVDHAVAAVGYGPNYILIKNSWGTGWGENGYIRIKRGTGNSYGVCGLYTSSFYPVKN
As to the kind of experiment: Inhibition of Carica papaya papain. Details: concentration or dose not given beside the values. The following applies: concentration not given here.

Data set [4] addresses T3, Sortase A (Staphylococcus aureus, UniProt Q9S446).
T3 sequence (Q9S446 whole entry): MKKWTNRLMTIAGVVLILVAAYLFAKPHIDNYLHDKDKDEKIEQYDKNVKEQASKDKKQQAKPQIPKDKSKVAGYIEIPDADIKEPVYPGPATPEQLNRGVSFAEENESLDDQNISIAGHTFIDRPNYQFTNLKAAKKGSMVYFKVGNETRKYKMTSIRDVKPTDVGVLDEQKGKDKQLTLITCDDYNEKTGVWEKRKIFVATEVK
As to the kind of experiment: (§2) Inhibition of Staphylococcus aureus sortase A.

Data set [5] has as its target T1, Sortase A (Staphylococcus aureus). The data set is described as §2.
The nature of data set [6]: as §1.
Data set [7] can be described thus: Inhibition of Bacillus anthracis sortase B.
Data set [8] in a line: Inhibition of Bacillus anthracis sortase C.
Substrate in data set [9]: CN(C)CCC(=O)c1cccs1
The following applies: Staphylococcus aureus; 50 uM.

Substrate in data set [10]: CN(C)CCC(=O)c1ccc(Cl)c(Cl)c1
The following applies: Staphylococcus aureus; 200 uM.

Calls of active or inactive are those of the source. No cut-off for these calls is given here.

The inhibition is the drop in the measured response relative to a control, in per cent. Broadly, the Ki is the equilibrium dissociation constant of an inhibitor or competing ligand from its target. Broadly, the IC50 is the midpoint of a concentration-inhibition curve. In general, Km refers to the substrate concentration at which the rate is half of its maximum.

As to `CC1CCCN(CCC(=O)c2ccc(Br)cc2)C1` (stereo not given), the results for the inhibition in data set [1], in data set [2] and in data set [3] were 83.7%, 56.9% and 33.8%, respectively.
In the same order, the values of `CN(C)CCC(=O)c1cccc([N+](=O)[O-])c1` are 90.2%, 54.3% and 47.2%.
In data set [4], `C=CC(=O)c1cccs1` had an inhibition constant Ki of 69 µM.
For `CCOC(=O)N1CCN(CCC(=O)c2ccc(Br)cc2)CC1`, the inhibition in data set [1] was determined as 90.7%; in [2], 80.2%; in data set [3] it was 48.5%.
For `C=CC(O)c1cccs1` (racemic), the outcome in data set [5] was inactive.
As to `Cc1ccc(C(=O)CCN2CCOCC2)cc1`, the values for the inhibition in data set [1], in data set [2] and in data set [3] were 88.9%, 56.9% and 31.2%, respectively.
In the same order, the values of `O=C(CCNc1ccccc1)c1cccc([N+](=O)[O-])c1` are 87.3%, 66% and 34%.
As for `CN(C)CCC(=O)c1cccs1`, the IC50 in data set [6] came to 4.8 µM; in [4], 47 µM; in [7] it was 34 µM; in [8], 15 µM. The inhibition in data set [1] is 90.7%; in data set [2] it was 54.8%; in data set [3], 19.1%. Also, the Ki in data set [4] is 93.2 µM.
As for `CN(C)CCC(=O)c1ccc(S(C)(=O)=O)cc1`, the inhibition in data set [1] was found to be 91.3%; in [2], 69.8%; in [3], 37.1%.
Turning to `CN(C)CCC(=O)c1ccc(Cl)c(Cl)c1`, the inhibition in [1] was 90.4%; in data set [2], 89.6%; in [3], 49.3%. The figures for the IC50 in data set [4], in [7] and in [8] were 15 µM, 14 µM and 20 µM, respectively. This molecule also displayed a Ki in data set [4] of 15.7 µM.
In the case of `O=C(CCN1CCOCC1)c1ccc(Cl)cc1`, the inhibition in data set [1] turned out to be 90.6%; in [2] it was 84.4%; in data set [3], 50.4%.
For the molecule `O=C(CCN1CCOCC1)c1ccc(F)cc1`, the inhibition in [1] was 89.1%; in data set [2], 47.2%; in data set [3] it was 46.6%.

B1: Sortase A (Staphylococcus aureus), Q9S446 (protein)
chain: MKKWTNRLMTIAGVVLILVAAYLFAKPHIDNYLHDKDKDEKIEQYDKNVKEQASKDKKQQAKPQIPKDKSKVAGYIEIPDADIKEPVYPGPATPEQLNRGVSFAEENESLDDQNISIAGHTFIDRPNYQFTNLKAAKKGSMVYFKVGNETRKYKMTSIRDVKPTDVGVLDEQKGKDKQLTLITCDDYNEKTGVWEKRKIFVATEVK
As for B1, in [9], the Km amounted to 5.8 µM and the Vmax amounted to 88.8 s⁻¹. For the same molecule, in data set [10], the Km was 5.91 µM and the Vmax was 58 s⁻¹.

For the origin of these results see ChEMBL document CHEMBL1145506, “Activation of inhibitors by sortase triggers irreversible modification of the active site” (J Biol Chem, 2007).
